Measured values reported in paper PMC7854864 (Cell chemical biology, 2020).

Experiments:
endogenous c-MYC = endogenous c-MYC (Homo sapiens, UniProt P01106); assay: EN4-alkyne-4 enrichment of endogenous MYC in cells; format: cell-based; details: 231MFP cells, 50 μM, 4 h, in situ
Procedure, shortened: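 231MFP cells at 70% confluency exposed in situ to DMSO or 50 μM alkyne probe for 4 h. Cells lysed by sonication and lysates normalised to 3.2 mg/mL. Probe-labelled proteins conjugated by CuAAC and pulled down. c-MYC in the pulldown detected by blotting; input c-MYC and vinculin also shown. n=3 biological replicates, quantified.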

[1] = system: MYC transcriptional activity; assay: MYC luciferase reporter assay in HEK293T cells; format: cell-based, human; details: for activity in MYC luciferase reporter assay: dose response, Table S4
Procedure, shortened: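 HEK293T cells (DMEM, 10% FBS) seeded at 35,000/well and transfected with Lipofectamine 2000 (complexes formed 25 min at room temperature). Reporter: firefly luciferase driven by TATA box plus tandem E-box repeats; negative control lacked response elements. Cells treated with DMSO or test compound (50 μM screen, or dose series) for 24 h. Firefly and Renilla read; blank subtracted, Firefly:Renilla calculated per well, then normalised to vehicle. n=3.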

[2] = target: pure human MYC C171Y mutant protein (Homo sapiens, UniProt P01106, C186Y); assay: Gel-based ABPP with pure C171Y mutant MYC protein; format: binding; details: 50 μM, 2 h, 37°C
Chain of pure human MYC C171Y mutant protein (P01106 16-454 C186Y): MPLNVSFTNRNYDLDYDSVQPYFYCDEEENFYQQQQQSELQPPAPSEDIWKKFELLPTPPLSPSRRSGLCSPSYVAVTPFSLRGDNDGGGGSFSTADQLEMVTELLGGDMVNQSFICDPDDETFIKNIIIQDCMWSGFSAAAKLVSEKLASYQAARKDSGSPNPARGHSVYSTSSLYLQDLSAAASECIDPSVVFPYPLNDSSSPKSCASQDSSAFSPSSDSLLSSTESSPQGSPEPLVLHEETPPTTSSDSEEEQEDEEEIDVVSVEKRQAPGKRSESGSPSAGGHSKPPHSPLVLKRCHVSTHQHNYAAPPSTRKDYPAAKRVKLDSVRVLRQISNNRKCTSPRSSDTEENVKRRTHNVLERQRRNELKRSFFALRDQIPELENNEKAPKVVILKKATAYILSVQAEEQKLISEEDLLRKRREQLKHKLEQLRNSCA
Procedure, shortened: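 Pure human wild-type and C171Y MYC (0.3 μg in 50 μl PBS) labelled directly with alkyne probe (50 μM) for 2 h at 37 °C. Rhodamine-azide (1 μM final) attached by CuAAC, 1 h at room temperature. Samples run on reducing SDS/PAGE (4–20% gels), fixed in acetic acid/ethanol, and imaged by in-gel rhodamine fluorescence; silver stain used for loading.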

[3] = system: 231MFP breast tumor xenograft; assay: 231MFP tumor xenograft study; format: in vivo; details: 50 mg/kg ip once per day, started 14 days after implantation, SCID mice
Procedure, shortened: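 Female C.B17 SCID mice (6–8 weeks) received 1 × 10⁶ 231MFP cells subcutaneously in the flank, suspended in serum-free medium. From 2 weeks after implantation, vehicle (18:1:1 PBS/ethanol/PEG40) or 50 mg/kg test compound was given ip once daily. Tumour size measured weekly by calipers; unpaired two-tailed t-test.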

MAX = MAX (Homo sapiens, UniProt P61244); assay: Cellular thermal shift assay; format: cell-based; details: 231MFP cells, 50 μM, 2 h
Chain of MAX (P01106 16-454 partner limits assumed): as the sequence (P01106 16-454 C186Y) above, with Y171C counted along it
Chain of MAX (P61244 whole entry): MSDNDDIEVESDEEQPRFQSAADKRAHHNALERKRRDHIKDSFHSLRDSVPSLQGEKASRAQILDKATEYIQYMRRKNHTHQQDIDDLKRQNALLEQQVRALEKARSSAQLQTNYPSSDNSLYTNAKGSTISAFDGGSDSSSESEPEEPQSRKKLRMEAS
Procedure, shortened: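 231MFP cells at 80% confluence treated with DMSO or 50 μM test compound for 120 min, then resuspended in PBS with protease inhibitors and compound or DMSO kept present. Aliquots heated 3 min at eight temperatures (37.0–58.0 °C), held 3 min at 25 °C, lysed by three liquid-nitrogen freeze-thaw cycles and spun 20,000 g, 20 min, 4 °C. Soluble MAX measured by Western blot with GAPDH as loading control; band intensity quantified.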

[4] = target: purified recombinant human MYC/MAX complex (Homo sapiens, UniProt P01106); assay: MYC/MAX in vitro DNA binding to E-box consensus sequence; format: biochemical
Chain of purified recombinant human MYC/MAX complex (P01106 16-454, one chain of several): as the sequence (P01106 16-454 C186Y) above, with Y171C counted along it
Procedure, shortened: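 Human full-length c-MYC (0.2 μg) was pre-incubated for 30 min at 37 °C with DMSO or test compound diluted from 50 mM DMSO stock into dPBS. MAX (0.2 μg) was then added, and the mixture was transferred to wells coated with the E-box consensus sequence for 1 h binding. Bound complex was detected with primary and secondary antibodies following a commercial transcription-factor kit protocol. IC50 was derived from the dose-response.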

MYC target genes = assay: RNA sequencing of EN4-treated 231MFP cells; format: cell-based, human; details: 50 μM, 24 h
Procedure, shortened: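 231MFP cells seeded in 6 cm dishes and treated with DMSO or 50 μM test compound for 24 h before RNA sequencing. Transcript changes reported as log₂ fold change of treated versus DMSO controls.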

MIZ1 or ZBTB17 = assay: MIZ1/ZBTB17 level with EN4 treatment; format: cell-based; details: Fig. S3f
pure human MYC protein = pure human MYC protein (Homo sapiens, UniProt P01106); assay: Gel-based ABPP with pure MYC protein; format: binding; details: pre-incubation 30 min 37°C, then EN4-alkyne-2 50 μM 2 h
Chain of pure human MYC protein (P01106 16-454): as the sequence (P01106 16-454 C186Y) above, with Y171C counted along it
Procedure, shortened: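 Pure human full-length MYC (0.3 μg in 50 μl PBS) pre-treated with DMSO or test compound for 30 min at 37 °C, then labelled with alkyne probe (50 μM) for 2 h at 37 °C. Rhodamine-azide (1 μM final) attached by CuAAC, 1 h at room temperature. Samples heated at 90 °C for 5 min in reducing Laemmli buffer, run on 4–20% gels, fixed, and read by in-gel fluorescence; silver stain used for loading.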

[5] = system: 231MFP breast cancer cells; assay: 231MFP cell proliferation; format: cell-based, human; details: 50 μM, daily treatment, 72 h
Procedure, shortened: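 231MFP cells (L15, 10% FBS, 37 °C, 0% CO2) seeded at 15,000/well in serum-containing L-15. Treated the next day with DMSO or test compound, with media and compound replaced daily for 72 h. Wells fixed and stained with 10% formalin plus Hoechst 33342 for 15 min at room temperature in the dark, washed and imaged. Reported as percent proliferation versus DMSO; unpaired two-tailed t-test.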

MYC = MYC (Homo sapiens, UniProt P01106); assay: Cellular thermal shift assay; format: cell-based; details: 231MFP cells, 50 μM, 2 h
Chain of MYC (P01106 16-454): as the sequence (P01106 16-454 C186Y) above, with Y171C counted along it
Procedure, shortened: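 231MFP cells (L15, 10% FBS, 37 °C, 0% CO2) at 80% confluence were exposed to test compound or DMSO at 50 μM for 120 min. They were then resuspended in PBS with protease inhibitors, still containing compound or DMSO, and heated for 3 min at eight temperatures (37.0–58.0 °C). After 3 min at 25 °C, cells were freeze-thaw lysed and spun at 20,000 g. Soluble c-MYC, MAX and GAPDH were measured by Western blot densitometry, relative to DMSO.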

C171Y FLAG-MYC = assay: MYC luciferase reporter in HEK293T cells expressing C171Y versus WT FLAG-MYC; format: cell-based, human; details: 50 μM, 24 h
Procedure, shortened: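 HEK293T cells seeded at 35,000/well and co-transfected with the MYC E-box luciferase reporter plus 1 μg/well FLAG-eGFP, FLAG-wild-type or FLAG-C171Y c-MYC plasmid (site-directed mutant), using Lipofectamine 2000 at 3:1 to DNA. Treated with DMSO or 50 μM test compound for 24 h. Blank-subtracted Firefly:Renilla expressed relative to DMSO set to 1; FLAG expression checked by Western blot.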

[6] = target: C171Y mutant MYC protein (with MAX) (Homo sapiens, UniProt P01106, C186Y); assay: MYC/MAX in vitro DNA binding with C171Y mutant MYC; format: biochemical; details: 50 μM
Chain of C171Y mutant MYC protein (with MAX) (P01106 16-454 C186Y): as the sequence (P01106 16-454 C186Y) above
Procedure, shortened: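 Plate-based assay adapted from a c-Myc transcription factor kit. Test compound (50 μM; diluted from 50 mM DMSO stock into dPBS) or DMSO pre-incubated with 0.2 μg pure full-length wild-type or C171Y MYC for 30 min at 37 °C. Then 0.2 μg MAX added and the mixture bound to wells coated with the E-box consensus sequence for 1 h. Bound complex detected with primary and secondary antibodies.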

[7] = system: MYC transcriptional activity; assay: MYC luciferase reporter upon JUN knockdown; format: cell-based, human; details: HEK293T, siJUN, 24 h
[8] = system: MYC-transformed mammary epithelial MCF10A cells; assay: Serum-free cell survival, MYC-expressing MCF10A; format: cell-based, human; details: 48 h
Procedure, shortened: (§1)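 MCF10A parental or MYC-overexpressing cells (maintained in DMEM/F12K with 5% horse serum, EGF, cholera toxin, insulin and hydrocortisone) seeded at 40,000/well and allowed to adhere overnight. Treated with DMSO or test compound in serum-free medium for 48 h. Fixed and stained with formalin/Hoechst 33342, then imaged. Survival normalised to the DMSO control of each line set to 1; unpaired two-tailed t-test.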

[9] = system: CDK2, CDC25A and MYC protein levels; assay: Western blotting of MYC transcriptional targets in 231MFP cells; format: cell-based, human; details: 50 μM, 36 h
Procedure, shortened: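 231MFP cells treated with DMSO or 50 μM test compound for 36 h, with medium and treatment replenished at 24 h. CDK2, CDC25A and MYC levels measured by Western blot with vinculin as loading control. n=3 biological replicates; blots quantified; unpaired two-tailed t-test.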

parental MCF10A cells = assay: Serum-free cell survival, parental MCF10A; format: cell-based, human; details: 48 h
Procedure, shortened: as §1

pure human c-JUN protein = pure human c-JUN protein (Homo sapiens, UniProt P05412); assay: Gel-based ABPP with pure JUN protein; format: binding; details: Fig. S3b
Chain of pure human c-JUN protein (P05412 whole entry): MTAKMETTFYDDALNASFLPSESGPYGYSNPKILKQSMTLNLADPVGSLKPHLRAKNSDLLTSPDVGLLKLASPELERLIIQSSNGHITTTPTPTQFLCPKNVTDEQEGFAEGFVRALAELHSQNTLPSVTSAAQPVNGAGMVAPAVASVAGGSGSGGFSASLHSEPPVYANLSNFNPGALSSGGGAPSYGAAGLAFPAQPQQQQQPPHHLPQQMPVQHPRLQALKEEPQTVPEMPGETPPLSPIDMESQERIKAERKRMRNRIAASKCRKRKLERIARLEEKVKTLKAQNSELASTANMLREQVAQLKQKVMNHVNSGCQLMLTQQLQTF
Procedure, shortened: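 Recombinant pure human c-JUN (0.1 μg) was pretreated with DMSO or test compound in 25 μl PBS for 1 h at 37 °C. It was then labeled with 200 nM IA-rhodamine for 1 h at room temperature. Samples were denatured in reducing Laemmli buffer at 90 °C for 5 min, separated on 4–20% SDS/PAGE gels, fixed, and read by in-gel fluorescence.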

Chain of endogenous c-MYC (P01106 16-454): as the sequence (P01106 16-454 C186Y) above, with Y171C counted along it

C#Cc1ccc(Oc2ccc(OCC)cc2)c(NC(=O)c2ccc(CNC(=O)C=C)cc2)c1 [EN4-alkyne-4, 4-(acrylamidomethyl)-N-(2-(4-ethoxyphenoxy)-5-ethynylphenyl)benzamide]
enrichment of endogenous c-MYC versus vehicle (endogenous c-MYC): significantly enriched endogenous c-MYC
EC50 ([1]; Homo sapiens, HEK-293T, read-out: EC50 in MYC luciferase reporter assay): 1.4 µM

C#CCOc1ccc(NC(=O)c2ccc(CNC(=O)C=C)cc2)c(Oc2ccc(OCC)cc2)c1 [EN4-alkyne-2, 4-(acrylamidomethyl)-N-(2-(4-ethoxyphenoxy)-4-(prop-2-yn-1-yloxy)phenyl) benzamide]
probe labeling of C171Y mutant MYC compared to wild-type [2]: labeling was not observed

C=CC(=O)NCc1ccc(C(=O)Nc2ccccc2Oc2ccc(OCC)cc2)cc1 [EN4]
tumor growth in vivo [3]: significantly attenuated tumor growth
MAX thermal stability (MAX): reduced the thermal stability
IC50 ([4]; read-out: 50 % inhibitory concentration (IC50) for MYC/MAX binding to the E-box response element DNA consensus sequence, dose-response, Fig. 1d, pre-incubated with MYC 30 min before MAX): 6.7 µM
expression of direct MYC target genes and MYC-regulated gene targets (MYC target genes): significantly downregulated
level of MYC binding partner MIZ1 or ZBTB17 (MIZ1 or ZBTB17): upregulation
competition of EN4-alkyne-2 labeling of pure MYC (pure human MYC protein): displaced the labeling of EN4-alkyne-2
inhibition of proliferation [5]: > 90%
MYC thermal stability (MYC): significantly reduced MYC thermal stability
MYC inhibitory effect in cells expressing C171Y FLAG-MYC compared to WT FLAG-MYC (C171Y FLAG-MYC): significantly attenuated
inhibition of MYC/MAX DNA binding with C171Y mutant compared to wild-type MYC [6]: significantly attenuated
inhibition of MYC luciferase reporter activity upon JUN knockdown compared to control cells [7]: comparable inhibitory effects
cell survival of MYC-transformed MCF10A cells [8]: impaired the cell survival
MYC protein levels [9]: substantially reduced
protein levels of CDK2 and CDC25A [9]: significantly lowered
cell survival of parental MCF10A cells (parental MCF10A cells): but not parental MCF10A cells
inhibition of MYC transcriptional activity in covalent ligand screen ([1]; 50 μM, 24 h, HEK293T, Fig. 1b): strongest inhibition
competition against IA-rhodamine labeling of pure JUN (pure human c-JUN protein): competition of EN4 against labeling of pure JUN protein

CCOc1ccc(Oc2ccccc2NC(=O)c2ccc(CNC(=O)/C=C/C(F)(F)F)cc2)cc1 [EN4–6, (E)-N-(2-(4-ethoxyphenoxy)phenyl)-4-((4,4,4-trifluorobut-2-enamido)methyl) benzamide]
activity in MYC luciferase reporter assay ([1]; HEK293T): loss of activity

CCOc1ccc(Oc2ccccc2NC(=O)c2ccc(CNC(=O)CCl)cc2)cc1 [EN4–3, 4-((2-chloroacetamido)methyl)-N-(2-(4-ethoxyphenoxy)phenyl)benzamide]
activity in MYC luciferase reporter assay ([1]; HEK293T): loss of activity

CCOc1ccc(Oc2ccccc2NC(=O)c2ccc(CNC(=O)CC)cc2)cc1 [EN4–18, N-(2-(4-ethoxyphenoxy)phenyl)-4-(propionamidomethyl)benzamide]
inhibition of MYC/MAX DNA binding in vitro ([4]; Fig. S4): significantly inhibits MYC/MAX DNA binding
activity in MYC luciferase reporter assay ([1]; HEK293T): inhibited MYC luciferase reporter activity
